The subject of data set [1] is Erythrocyte. Nature of the data set: Antihemolytic activity against hypotonic hemolysis in Wistar rat erythrocytes at 100 uM after 10 mins relative to sucrase. It counts as functional, cell-based. A digest of the protocol:
(§1)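 Blood was taken by puncture from urethane-anaesthetized (1.2 g/kg) Wistar rats and heparinised. After centrifugation, plasma and leukocyte layer were removed and cells were resuspended in 154 mM NaCl/10 mM phosphate buffer pH 7.0. The suspension was added to drug dilutions in hypotonic NaCl/phosphate buffer pH 7.0 (NaCl 63–67 mM for 50% haemolysis) and held 10 min at room temperature. It was then spun, and supernatant haemoglobin was read at 540 nm. Run in duplicate; expressed as relative haemolysis.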

Data set [2] in a line: Toxicity in isolated Wistar rat sciatic nerve assessed as axonal damage by LDH assay. The data set is classed as tissue-based. Conditions: ex_vivo. A digest of the protocol: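 Neuronal damage in isolated Wistar rat sciatic nerve bundles was gauged from LDH activity leaked into the incubation medium over time, following the Bergmeyer method.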
In data set [3] the test system is Sciatic nerve. Nature of the data set: Inhibition of amplitude of compound action potential in isolated Wistar rat sciatic nerve after 15 mins by electrophysiology assay. The data set is classed as functional, tissue-based. A digest of the protocol: (§2)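 Sciatic nerve bundles 3–4 cm long came from adult Wistar rats (200–400 g). Drugs in Tyrode's solution were applied cumulatively (0.100–3.00 µM) at 1 mL/min flow, with at least 15 min contact each. Blockade was taken as percentage decrement in compound action potential amplitude versus control. Solvent was at most 0.05% v/v.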

For data set [4], the system named is Erythrocyte. The experiment in a line: Antihemolytic activity against hypotonic hemolysis in Wistar rat erythrocytes at 0.1 to 1 uM after 10 mins. The data set is classed as functional, cell-based. A digest of the protocol:
as §1

Data set [5] is described as follows: Antihemolytic activity against hypotonic hemolysis in Wistar rat erythrocytes at 100 uM after 10 mins relative to control. It counts as functional, Erythrocyte. A digest of the protocol: as §1
In data set [6] the test system is Erythrocyte. Nature of the data set: Antihemolytic activity against hypotonic hemolysis in Wistar rat erythrocytes at 0.3 to 1 uM after 10 mins. It counts as functional, cell-based. A digest of the protocol: as §1
Data set [7] concerns Erythrocyte. The experiment in a line: Antihemolytic activity against hypotonic hemolysis in Wistar rat erythrocytes after 10 mins. It counts as functional, cell-based. A digest of the protocol:
as §1

In data set [8] the test system is Sciatic nerve. Nature of the data set: Inhibition of amplitude of compound action potential in isolated Wistar rat sciatic nerve at 0.1 to 3 uM after 15 mins by electrophysiology assay. The data set is classed as functional, tissue-based. A digest of the protocol:
as §2

Data set [9] concerns Erythrocyte. Nature of the data set: Antihemolytic activity against hypotonic hemolysis in Wistar rat erythrocytes at 0.1 to 30 uM after 10 mins. It counts as functional, cell-based. A digest of the protocol: as §1
Data set [10] has as its system Erythrocyte. The experiment in a line: Antihemolytic activity against hypotonic hemolysis in Wistar rat erythrocytes at 0.1 to 100 uM after 10 mins. The data set is classed as functional, cell-based. A digest of the protocol:
as §1

The source made the active and inactive calls. The calls are words filed in the database; no cut-off is given here.

`COc1ccc2c(=O)c3cc(C(=O)N[C@H](CO)C(C)C)ccc3oc2c1`: the outcome in the data set on Erythrocyte [1] and with Erythrocyte [4] was Active. The Activity result in data set [2] is reported as “Non-toxic”. In the data set with Sciatic nerve [3], the inhibition entry is “Dose-dependent effect”.

Consider `COc1ccc2c(=O)c3cc(C(=O)N[C@@H](C)c4ccc(C)cc4)ccc3oc2c1`, for which the Activity entry in data set [2] is given as “Non-toxic”. Besides, the Ratio in data set [5] is recorded as 0.967. Besides, the inhibition entry in the data set on Sciatic nerve [3] is “Dose-dependent effect”. Besides, the result with Erythrocyte [6] was Active.

As to `CCCCOc1cc(C(=O)NCCN(CC)CC)c2ccccc2n1` [DIBUCAINE], the Ratio in data set [5] is reported as 0.421. The Activity entry in the data set on Erythrocyte [7] is “Dose-dependent effect”. In addition, in the data set on Sciatic nerve [8], the inhibition result is “Active”.

Regarding `COc1ccc2c(=O)c3cc(C(=O)N[C@H](CO)CC(C)C)ccc3oc2c1`, in data set [2], the Activity result is “Non-toxic”. The inhibition entry in the data set with Sciatic nerve [3] is “Dose-dependent effect”. Also, the outcome with Erythrocyte [6] was Active.

Take `O=c1c2ccccc2oc2ccccc12` [XANTHONE]: the result with Erythrocyte [9] was inactive. Moreover, the Ratio in data set [5] came out at 0.686.

Regarding `OC[C@H]1O[C@@](CO)(O[C@H]2O[C@H](CO)[C@@H](O)[C@H](O)[C@H]2O)[C@@H](O)[C@@H]1O`, the result in the data set with Erythrocyte [10] was Active. The inhibition result in the data set on Sciatic nerve [8] is “inactive”.
